Results on 1 compound are retold here after ChEMBL document CHEMBL1156534, “Hemopressin is an inverse agonist of CB1 cannabinoid receptors” (Proc Natl Acad Sci U S A, 2007).

The source made the active and inactive calls.

The target of experiment [1] is Mu-type opioid receptor (Homo sapiens) (UniProt P35372). Nature of the experiment: Antagonist activity at mu opioid receptor expressed in HEK293 cells assessed as blockade of secreted alkaline phosphatase activity at 1 uM after 6 hrs relative to control. The experiment is classed as functional, cell-based. Summed up: (§1)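 HEK-293 cells transiently co-transfected with pCRE-SeAP and a Flag-tagged receptor, 30,000 cells/well on poly-L-lysine. They were serum-starved 16–18 h, then exposed 6 h in serum-free medium to 10 μM forskolin (omitted for β2) plus the receptor agonist (100 nM), with or without peptide (1 μM). Heat-treated supernatant SeAP was read by CSPD chemiluminescence. Mean ± SEM, n = 6.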

The subject of experiment [2] is Rattus norvegicus. Nature of the experiment: Antihyperalgesic effects in Wistar rat assessed as reduction of carrageenan-induced paw pressure at 10 ug/kg, intraplantar after 3 hrs. The experiment is classed as functional, organism-based. Summed up:
(§2)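 Male Wistar rats (200 g) received carrageenan 200 μg/paw intraplantar in saline into the right hind paw. Peptide was given at the same time: intraplantar 10 μg/paw, intrathecal 0.5 or 5 μg/kg, or oral 50 or 100 μg/kg; saline-treated rats served as controls. Paw-pressure withdrawal threshold (force ramp 16 g/s) was read at 0 and 3 h. n = 6–8.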

The subject of experiment [3] is Rattus norvegicus. Nature of the experiment: Antihyperalgesic effects in Wistar rat assessed as reduction of carrageenan-induced paw pressure at 5 ug/kg, intrathecal after 3 hrs. The experiment is classed as functional, organism-based. Summed up: as §2
Experiment [4] deals with Mus musculus. The experiment is described as follows: Effect on motor coordination in C57BL/6 mouse at […], ip after 1 hrs. The experiment is classed as functional, organism-based.
The target of experiment [5] is Cannabinoid receptor 1 (Homo sapiens) (UniProt P21554). Nature of the experiment: Antagonist activity at CB1 receptor expressed in HEK293 cells assessed as blockade of Hu210-mediated decrease in secreted alkaline phosphatase activity at 1 uM after 6 hrs relative to control. The experiment is classed as functional, cell-based. The procedure, abridged: as §1
The target of experiment [6] is Mu-type opioid receptor (Homo sapiens) (UniProt P35372). The experiment is described as follows: Antagonist activity at mu opioid receptor expressed in HEK293 cells assessed as blockade of DAMGO-mediated decrease in secreted alkaline phosphatase activity at 1 uM after 6 hrs relative to control. It is filed as functional, cell-based. Summed up: as §1
Experiment [7] deals with T1, Type-2 angiotensin II receptor (Homo sapiens) (UniProt P50052).
T1 sequence (whole entry): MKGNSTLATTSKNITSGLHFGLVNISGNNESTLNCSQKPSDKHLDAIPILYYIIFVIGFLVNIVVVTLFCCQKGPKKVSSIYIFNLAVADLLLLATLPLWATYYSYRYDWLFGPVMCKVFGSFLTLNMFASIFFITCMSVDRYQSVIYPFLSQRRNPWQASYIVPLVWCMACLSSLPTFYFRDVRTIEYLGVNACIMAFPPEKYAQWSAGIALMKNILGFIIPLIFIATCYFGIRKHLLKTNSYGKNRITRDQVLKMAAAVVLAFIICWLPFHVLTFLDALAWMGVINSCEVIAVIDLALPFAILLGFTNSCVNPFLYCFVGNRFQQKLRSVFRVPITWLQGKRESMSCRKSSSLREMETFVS
Nature of the experiment: Antagonist activity at AT2 angiotensin receptor expressed in SKNSH cells at 100 nM by ELISA. The experiment is classed as functional, cell-based. Details: scale not given: the % may be the effect or the level left.

Experiment [8] deals with T2, Alpha-2A adrenergic receptor (Homo sapiens) (UniProt P08913).
T2 sequence (whole entry): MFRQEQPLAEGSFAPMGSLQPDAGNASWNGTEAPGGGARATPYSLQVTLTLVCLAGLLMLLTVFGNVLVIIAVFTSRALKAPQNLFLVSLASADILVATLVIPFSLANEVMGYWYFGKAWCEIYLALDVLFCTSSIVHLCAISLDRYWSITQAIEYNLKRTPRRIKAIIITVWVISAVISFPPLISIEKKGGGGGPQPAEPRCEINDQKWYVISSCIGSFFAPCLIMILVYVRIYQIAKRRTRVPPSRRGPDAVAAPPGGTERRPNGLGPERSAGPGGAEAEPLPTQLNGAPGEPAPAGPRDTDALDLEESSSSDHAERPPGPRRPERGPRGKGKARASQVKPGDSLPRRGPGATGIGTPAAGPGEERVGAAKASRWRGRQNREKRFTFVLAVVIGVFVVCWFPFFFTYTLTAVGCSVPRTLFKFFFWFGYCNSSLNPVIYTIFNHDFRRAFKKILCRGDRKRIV
The experiment is described as follows: Antagonist activity at alpha2A adrenergic receptor expressed in HEK293 cells assessed as blockade of secreted alkaline phosphatase activity at 1 uM after 6 hrs relative to control. It is filed as functional, cell-based. The procedure, abridged: as §1

Experiment [9] deals with Cannabinoid receptor 1 (Homo sapiens) (UniProt P21554). The experiment is described as follows: Antagonist activity at CB1 receptor expressed in SKNSH cells at 100 nM by ELISA relative to control. Details: scale not given: the % may be the effect or the level left. The experiment is classed as functional, cell-based.
Experiment [10] has as its target Beta-2 adrenergic receptor (Homo sapiens) (UniProt P07550). The experiment is described as follows: Antagonist activity at beta2 adrenergic receptor expressed in SKNSH cells at 100 nM by ELISA relative to control. It is filed as functional, cell-based. Details: scale not given: the % may be the effect or the level left.
Experiment [11] deals with T3, Type-1 angiotensin II receptor (Homo sapiens) (UniProt P30556).
T3 sequence (whole entry): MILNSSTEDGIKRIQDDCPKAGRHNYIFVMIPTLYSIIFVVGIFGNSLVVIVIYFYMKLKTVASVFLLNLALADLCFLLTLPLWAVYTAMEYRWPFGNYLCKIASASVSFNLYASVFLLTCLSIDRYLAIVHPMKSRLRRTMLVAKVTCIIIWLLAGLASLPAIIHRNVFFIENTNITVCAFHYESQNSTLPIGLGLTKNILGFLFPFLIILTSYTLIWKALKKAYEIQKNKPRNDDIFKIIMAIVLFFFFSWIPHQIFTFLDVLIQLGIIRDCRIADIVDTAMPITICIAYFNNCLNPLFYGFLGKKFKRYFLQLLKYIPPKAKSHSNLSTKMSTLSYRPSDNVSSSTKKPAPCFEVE
Nature of the experiment: Antagonist activity at AT1 angiotensin receptor expressed in SKNSH cells at 100 nM by ELISA relative to control. The experiment is classed as functional, cell-based. On the set-up: scale not given: the % may be the effect or the level left.

In experiment [12] the target is Cannabinoid receptor 2 (Homo sapiens) (UniProt P34972). Nature of the experiment: Antagonist activity at CB2 receptor expressed in SKNSH cells assessed as blockade of Hu210-induced increase in antibody recognition at 100 nM by ELISA relative to control. On the set-up: scale not given: the % may be the effect or the level left. The experiment is classed as functional, cell-based.

For experiment [13], the target named is Beta-2 adrenergic receptor (Homo sapiens) (UniProt P07550). The experiment is described as follows: Antagonist activity at beta2 adrenergic receptor expressed in SKNSH cells assessed as blockade of isoproterenol-induced increase in antibody recognition at 100 nM by ELISA relative to control. It is filed as functional, cell-based. On the set-up: scale not given: the % may be the effect or the level left.

Experiment [14] addresses T3, Type-1 angiotensin II receptor (Homo sapiens). Nature of the experiment: Antagonist activity at AT1 angiotensin receptor expressed in SKNSH cells assessed as blockade of angiotensin 2-induced increase in antibody recognition at 100 nM by ELISA relative to control. The experiment is classed as functional, cell-based. On the set-up: scale not given: the % may be the effect or the level left.

Beta-2 adrenergic receptor (Homo sapiens), sequence (P07550 whole entry, looked up): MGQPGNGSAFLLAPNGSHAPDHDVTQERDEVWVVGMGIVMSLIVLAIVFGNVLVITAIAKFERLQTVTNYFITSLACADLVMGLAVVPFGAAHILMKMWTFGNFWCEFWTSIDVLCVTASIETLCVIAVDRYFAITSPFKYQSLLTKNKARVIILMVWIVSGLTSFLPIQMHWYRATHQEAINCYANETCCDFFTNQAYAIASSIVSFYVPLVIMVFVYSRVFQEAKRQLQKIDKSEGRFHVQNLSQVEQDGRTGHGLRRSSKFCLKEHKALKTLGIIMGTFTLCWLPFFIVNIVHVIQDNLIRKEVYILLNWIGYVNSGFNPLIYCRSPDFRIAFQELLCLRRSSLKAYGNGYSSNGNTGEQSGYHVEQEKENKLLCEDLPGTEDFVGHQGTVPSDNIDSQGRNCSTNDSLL
Cannabinoid receptor 1 (Homo sapiens), sequence (P21554 whole entry): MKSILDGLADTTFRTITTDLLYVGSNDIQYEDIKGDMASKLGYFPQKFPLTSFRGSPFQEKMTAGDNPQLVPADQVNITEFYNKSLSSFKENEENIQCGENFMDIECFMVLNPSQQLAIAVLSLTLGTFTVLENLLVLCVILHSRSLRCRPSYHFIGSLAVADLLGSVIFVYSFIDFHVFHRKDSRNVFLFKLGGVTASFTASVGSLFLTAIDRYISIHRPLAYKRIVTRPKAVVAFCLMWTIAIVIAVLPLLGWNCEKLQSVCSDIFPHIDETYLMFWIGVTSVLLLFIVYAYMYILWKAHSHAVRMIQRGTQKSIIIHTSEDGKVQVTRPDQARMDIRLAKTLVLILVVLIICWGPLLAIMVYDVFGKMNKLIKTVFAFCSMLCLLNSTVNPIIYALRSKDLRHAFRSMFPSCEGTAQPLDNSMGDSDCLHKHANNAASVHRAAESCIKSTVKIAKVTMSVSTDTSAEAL
Mu-type opioid receptor (Homo sapiens), sequence (P35372 whole entry): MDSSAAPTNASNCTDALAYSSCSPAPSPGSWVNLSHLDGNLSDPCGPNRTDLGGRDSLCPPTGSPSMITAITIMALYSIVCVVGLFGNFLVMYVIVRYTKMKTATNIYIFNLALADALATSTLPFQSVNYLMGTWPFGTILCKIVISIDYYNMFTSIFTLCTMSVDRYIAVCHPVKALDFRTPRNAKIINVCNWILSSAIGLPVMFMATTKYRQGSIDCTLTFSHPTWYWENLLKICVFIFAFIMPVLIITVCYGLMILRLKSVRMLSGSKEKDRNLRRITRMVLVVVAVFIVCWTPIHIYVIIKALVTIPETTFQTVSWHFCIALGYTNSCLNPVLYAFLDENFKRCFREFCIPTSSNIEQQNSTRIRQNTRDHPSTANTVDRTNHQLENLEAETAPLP
Cannabinoid receptor 2 (Homo sapiens), sequence (P34972 whole entry): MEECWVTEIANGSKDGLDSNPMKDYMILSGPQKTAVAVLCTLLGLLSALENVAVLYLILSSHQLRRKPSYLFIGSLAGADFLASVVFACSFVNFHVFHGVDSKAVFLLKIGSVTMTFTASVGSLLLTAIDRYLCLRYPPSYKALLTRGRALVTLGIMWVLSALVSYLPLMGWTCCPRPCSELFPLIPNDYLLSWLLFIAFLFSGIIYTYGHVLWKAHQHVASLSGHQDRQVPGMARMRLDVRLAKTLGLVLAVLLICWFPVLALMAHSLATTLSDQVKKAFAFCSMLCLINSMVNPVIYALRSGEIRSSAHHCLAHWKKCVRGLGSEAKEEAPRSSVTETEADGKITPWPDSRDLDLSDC

Take `CC(C)C[C@H](NC(=O)[C@H](Cc1ccccc1)NC(=O)[C@H](CCCCN)NC(=O)[C@H](Cc1ccccc1)NC(=O)[C@H](CC(N)=O)NC(=O)[C@@H](NC(=O)[C@@H]1CCCN1)C(C)C)C(=O)N[C@@H](CO)C(=O)N[C@@H](Cc1cnc[nH]1)C(=O)O` [HEMOPRESSIN]: the Activity in experiment [1] was 0.98; in experiment [5], 1.07; in experiment [6] it was 0.61; in experiment [7], 100%; in [8], 0.92; in experiment [9], 72%. Further, the Activity in experiment [10] is 104%; in experiment [11], 110%; in [12], 108%; in experiment [13] it was 157%; in experiment [14] it was 140%. Also, the outcome in experiment [2] and in experiment [3] was Active. Besides, the result in experiment [4] was inactive.
